Assay results: publication PMC3262993 (Chemmedchem, 2009)
Where two headings read alike, the source gives them in different places.

How the values were obtained:
[1] = tested on: tactile allodynia in a paclitaxel-induced neuropathic pain model; experiment: Tactile allodynia in paclitaxel-induced neuropathic pain model; assay type: in vivo, rat; conditions: paclitaxel-treated rats; for Effect on mechanical (tactile) allodynia: intraperitoneal administration
Summary of the method: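 Adult male Sprague Dawley rats (120–150 g) were housed three per cage on a 12 h light/dark cycle. Paclitaxel was given at 1.0 mg kg−1 i.p. daily for 4 days (cumulative 4 mg kg−1), with vehicle 10 % Cremophor EL in saline at 1 mL kg−1. Hind-paw mechanical withdrawal was tested daily from day 0 after ≥30 min acclimation on wire mesh. Test compound was given i.p.; n = 5–6 per group.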

[2] = target: recombinant human CB1 (hCB1) (Homo sapiens, UniProt P21554); experiment: γ-[35S]GTP functional assay, hCB1; assay type: biochemical
Sequence of recombinant human CB1 (hCB1) (P21554 whole entry): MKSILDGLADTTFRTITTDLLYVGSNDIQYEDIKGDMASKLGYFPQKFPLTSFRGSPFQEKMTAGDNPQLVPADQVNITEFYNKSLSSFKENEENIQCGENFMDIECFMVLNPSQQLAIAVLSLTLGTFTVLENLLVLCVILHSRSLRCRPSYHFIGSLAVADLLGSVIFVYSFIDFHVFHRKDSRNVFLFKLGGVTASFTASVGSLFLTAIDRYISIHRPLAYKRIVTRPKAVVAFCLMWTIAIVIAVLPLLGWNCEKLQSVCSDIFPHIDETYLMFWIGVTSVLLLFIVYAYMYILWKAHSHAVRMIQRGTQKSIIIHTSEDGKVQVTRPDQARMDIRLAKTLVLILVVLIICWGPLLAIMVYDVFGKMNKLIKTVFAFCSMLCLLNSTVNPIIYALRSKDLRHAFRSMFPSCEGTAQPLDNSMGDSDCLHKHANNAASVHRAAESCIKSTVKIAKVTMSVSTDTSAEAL

[3] = tested on: neuropathic pain in spinal nerve ligation and paclitaxel-induced neuropathy models; conditions: cited from earlier work
hCB2 = hCB2 (Homo sapiens, UniProt P34972); experiment: Radioligand competitive binding assay
Sequence of hCB2 (P34972 whole entry): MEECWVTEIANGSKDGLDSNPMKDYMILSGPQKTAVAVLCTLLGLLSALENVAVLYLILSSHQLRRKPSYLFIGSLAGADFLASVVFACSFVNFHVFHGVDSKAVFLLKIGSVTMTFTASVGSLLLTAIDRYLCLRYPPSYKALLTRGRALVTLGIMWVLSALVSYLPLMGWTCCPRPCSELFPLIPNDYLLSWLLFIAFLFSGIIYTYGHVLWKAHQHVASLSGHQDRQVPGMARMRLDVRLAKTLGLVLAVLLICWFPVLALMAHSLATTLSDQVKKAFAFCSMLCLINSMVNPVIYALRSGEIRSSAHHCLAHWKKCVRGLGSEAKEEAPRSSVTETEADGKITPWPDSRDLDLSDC

hCB1 = hCB1 (Homo sapiens, UniProt P21554); experiment: Radioligand competitive binding assay, hCB1
Sequence of hCB1 (P21554 whole entry): as the sequence (P21554 whole entry) above

K+ channel hERG = K+ channel hERG (Homo sapiens, UniProt Q12809)
Sequence of K+ channel hERG (Q12809 whole entry): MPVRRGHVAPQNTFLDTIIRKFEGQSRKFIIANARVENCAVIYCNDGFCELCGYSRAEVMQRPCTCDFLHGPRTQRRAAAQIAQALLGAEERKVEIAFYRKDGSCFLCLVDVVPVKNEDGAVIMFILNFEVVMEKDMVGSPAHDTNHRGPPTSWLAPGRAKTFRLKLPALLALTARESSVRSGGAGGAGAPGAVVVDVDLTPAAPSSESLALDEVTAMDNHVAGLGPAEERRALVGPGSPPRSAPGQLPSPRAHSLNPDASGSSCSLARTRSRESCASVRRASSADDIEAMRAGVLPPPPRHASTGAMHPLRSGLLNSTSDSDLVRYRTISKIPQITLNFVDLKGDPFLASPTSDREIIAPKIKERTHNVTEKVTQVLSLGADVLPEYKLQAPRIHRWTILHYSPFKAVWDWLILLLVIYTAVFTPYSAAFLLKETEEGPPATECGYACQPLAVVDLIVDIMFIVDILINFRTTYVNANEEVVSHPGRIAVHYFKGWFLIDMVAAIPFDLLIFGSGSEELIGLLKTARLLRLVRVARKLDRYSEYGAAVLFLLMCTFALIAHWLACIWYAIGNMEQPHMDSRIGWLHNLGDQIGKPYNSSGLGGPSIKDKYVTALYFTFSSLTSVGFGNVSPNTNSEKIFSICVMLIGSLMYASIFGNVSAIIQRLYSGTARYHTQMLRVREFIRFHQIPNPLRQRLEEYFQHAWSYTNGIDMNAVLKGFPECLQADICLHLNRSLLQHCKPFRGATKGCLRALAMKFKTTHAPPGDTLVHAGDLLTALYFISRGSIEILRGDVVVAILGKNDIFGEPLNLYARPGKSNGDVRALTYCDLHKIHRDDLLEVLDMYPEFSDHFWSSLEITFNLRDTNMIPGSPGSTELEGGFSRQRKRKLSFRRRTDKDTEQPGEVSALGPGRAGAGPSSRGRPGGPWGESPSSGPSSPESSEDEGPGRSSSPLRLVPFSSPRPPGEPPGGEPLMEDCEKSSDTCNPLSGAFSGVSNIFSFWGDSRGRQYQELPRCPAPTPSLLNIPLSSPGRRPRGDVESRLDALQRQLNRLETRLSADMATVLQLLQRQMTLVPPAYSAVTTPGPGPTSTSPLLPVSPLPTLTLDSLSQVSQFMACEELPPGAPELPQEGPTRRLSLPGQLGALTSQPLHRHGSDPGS

[4] = target: recombinant human CB2 (hCB2) (Homo sapiens, UniProt P34972); experiment: γ-[35S]GTP functional assay, hCB2; assay type: biochemical; conditions: for γ-[35S]GTP hCB2 Emax: percentage relative to the efficacy of compound 7
Sequence of recombinant human CB2 (hCB2) (P34972 whole entry): as the sequence (P34972 whole entry) above

plasma protein = conditions: 1.0E-05 M
[5] = PBS, pH 7.4, at 2.0 × 10^-4 M
[6] = read-out: Ki hCB2, CHO-K1 membranes, 1 nM [3H]7, mean ± SEM

In the case of `CN1CCCCC1Cn1cc(C(=O)c2cc([N+](=O)[O-])ccc2I)c2ccccc21` (stereo not shown) [Compound 1, AM1241, reference compound], the “Effects on tactile allodynia versus vehicle” value ([1]; i.p., 1, 3 and 5 mg kg^-1) is reported as “not significantly different from the effects induced by the vehicle” and the “Effect on mechanical (tactile) allodynia” value [1] is reported as “did not affect the paw withdrawal threshold”.
In the case of `CC1(Cc2ccccc2)COc2ccc(C(=O)NC3CCCCC3)cc21` (stereo not shown) [Compound 14, 3-Benzyl-3-methyl-2,3-dihydrobenzofuran-5-carboxylic acid cyclohexylamide], the EC50 [2] is reported as over 10000 nM.
In the case of `CC1(Cc2ccccc2)COc2cc(C(=O)NC3CCCCC3)ccc21` (stereo not shown) [Compound 17, 3-Benzyl-3-methyl-2,3-dihydrobenzofuran-6-carboxylic acid cyclohexylamide], the EC50 [2] is reported as over 10000 nM.
For `CC1(Cc2ccccc2)COc2cc(C(=O)N3CCCCC3)ccc21` (stereo not shown) [Compound 18, 3-Benzyl-3-methyl-2,3-dihydrobenzofuran-6-carboxylic acid piperidine amide], the “Effect on locomotor behavior” value ([3]; rats) is given as “without affecting locomotor behavior”, the “Effect on neuropathic pain” value ([3]; spinal nerve ligation and paclitaxel-induced neuropathy models in rats) is given as “reversed neuropathic pain” and the Ki (hCB2; [6]) is given as 422 ± 123 nM. The Ki (hCB1; read-out: Ki hCB1, mean ± SEM) was over 10000 nM, the Cardiac toxicity (K+ channel hERG) was “did not show any cardiac toxicity” and the “K+ channel hERG automated patch-clamp (cardiac toxicity)” value (K+ channel hERG; at 1 μM) was “inactive at 1 μm”. For the same molecule, the “γ-[35S]GTP hCB2 Emax” value [4] was 88.3%, the “Protein bound (human)” value (plasma protein) was 82.8 ± 11.1% and the “Protein recovery (human)” value (plasma protein) was 95.6 ± 13.6%. For the same molecule, the “Genetic toxicity (Ames test)” value (strain TA98; up to 10 μM) was “No genetic toxicity”, the “Ames test (strain TA98 +S9)” value (strain TA98; with S9) was under 0 and the “Ames test (strain TA98)” value (strain TA98; without S9) was under 0. The Aqueous solubility [5] was 31.8 ± 1.8 μm μM, the “Intestinal permeability, assessment” value (TC7) was “compatible with oral administration with no efflux” and the “A–B permeability (% recovery)” value (TC7; TC7, pH 6.5/7.4) was 63.5 ± 6.5%. For the same molecule, the “B–A permeability (% recovery)” value (TC7; TC7, pH 6.5/7.4) was 85.5 ± 0.5%, the “A–B permeability” value (TC7; TC7, pH 6.5/7.4, 1.0E-05 M) was 52.2 ± 1.7 10^−6 cm s^−1 and the “B–A permeability” value (TC7; TC7, pH 6.5/7.4, 1.0E-05 M) was 16.2 ± 0.2 10^−6 cm s^−1.
With `CCC/C=C/CC1(C)COc2cc(C(=O)N3CCCCC3)ccc21` (stereo not shown) [Compound 19] the Ki (hCB2; [6]) was 83.6 ± 23.8 nM, the “γ-[35S]GTP hCB2 Emax” value [4] was 97.1% and the “γ-[35S]GTP hCB1 Emax” value ([2]; percentage relative to the efficacy of compound 7) was 60%. The “%MPE for reversing mechanical allodynia versus vehicle” value ([1]; i.p., 15 mg kg^-1) was “significantly different (P <0.05) from that of the vehicle” and the “Effect on mechanical (tactile) allodynia” value [1] was “suppressed mechanical allodynia”.
With `CCC/C=C/CC1(C)COc2cc(C(=O)NC3CCCCC3)ccc21` (stereo not shown) [Compound 20, 3-((E)-Hex-2-enyl)-3-methyl-2,3-dihydrobenzofuran-6-carboxylic acid cyclohexylamide] the Ki (hCB2) was over 1000 nM, the Ki (hCB1) was over 1000 nM and the EC50 [4] was 839 ± 5.5 nM. For the same molecule, the EC50 [2] was over 10000 nM.
For `CC1(Cc2ccccc2)COc2cc(C(=O)N3CCOCC3)ccc21` (stereo not shown) [Compound 22, (3-Benzyl-3-methyl-2,3-dihydrobenzofuran-6-yl)morpholinomethanone], the EC50 [4] was 5583 ± 4.4 nM and the EC50 [2] was over 10000 nM.
`CN(C(=O)c1ccc2c(c1)OCC2(C)Cc1ccccc1)C(C)(C)C` (stereo not shown) [Compound 23, 3-Benzyl-N-tert-butyl-N,3-dimethyl-2,3-dihydrobenzofuran-6-carboxamide] gave an EC50 [4] of 95.3 ± 1.8 nM and an EC50 [2] of 2580 ± 1.5 nM.
For `CC1(Cc2ccccc2)COc2cc(C(=O)NCC3CCOCC3)ccc21` (stereo not shown) [Compound 24, 3-Benzyl-3-methyl-2,3-dihydrobenzofuran-6-carboxylic acid (tetrahydropyran-4-ylmethyl)amide], the EC50 [4] was 659 ± 1.4 nM and the EC50 [2] was over 10000 nM.
Work on `CC1(Cc2cccc3ccccc23)COc2cc(C(=O)NC3CCCCC3)ccc21` (stereo not shown) [Compound 27, 3-Methyl-3-naphthalen-1-ylmethyl-2,3-dihydrobenzofuran-6-carboxylic acid cyclohexylamide] yielded an EC50 [4] of over 10000 nM and an EC50 [2] of over 10000 nM.
In the case of `CC1(Cc2cccc3ccccc23)COc2cc(C(=O)N3CCCCC3)ccc21` (stereo not shown) [Compound 28, (3-Methyl-3-naphthalen-1-ylmethyl-2,3-dihydrobenzofuran-6-yl)-piperidin-1-ylmethanone], the EC50 [4] is reported as over 10000 nM and the EC50 [2] is reported as over 10000 nM.
Work on `CC1(Cc2ccc3ccccc3c2)COc2cc(C(=O)N3CCCCC3)ccc21` (stereo not shown) [Compound 29, (3-Methyl-3-naphthalen-2-ylmethyl-2,3-dihydrobenzofuran-6-yl)-piperidin-1-ylmethanone] yielded a Ki (hCB2) of 490 ± 45 nM, a Ki (hCB1) of 430 ± 39 nM and an EC50 [4] of 875 ± 1.4 nM. The EC50 [2] was over 10000 nM.
In the case of `CC1(Cc2ccc(Cl)cc2)COc2cc(C(=O)N3CCCCC3)ccc21` (stereo not shown) [Compound 30, [3-(4-Chlorobenzyl)-3-methyl-2,3-dihydrobenzofuran-6-yl]piperidin-1-ylmethanone], the Ki (hCB2) is reported as 123 ± 16.5 nM, the EC50 [4] is reported as 56.2 ± 1.2 nM and the EC50 [2] is reported as 1363 ± 1.4 nM. For the same molecule, the Emax ([2]; read-out: γ-[35S]GTP hCB1 Emax) was 86.9%.
`COc1ccc(CC2(C)COc3cc(C(=O)N4CCCCC4)ccc32)cc1` (stereo not shown) [Compound 31, [3-[(4-Methoxyphenyl)methyl]-3-methyl-2,3-dihydrobenzofuran-6-yl]-(1-piperidyl)methanone] gave an EC50 [4] of 235 nM and an EC50 [2] of over 10000 nM.
Molecule `CC1(Cc2ccncc2)COc2cc(C(=O)N3CCCCC3)ccc21` (stereo not shown) [Compound 32, [3-Methyl-3-(4-pyridylmethyl)-2,3-dihydrobenzofuran-6-yl]-(1-piperidyl)methanone] has an EC50 [4] of 2800 nM and an EC50 [2] of over 10000 nM.
For `C[C@@]1(Cc2ccccc2)COc2cc(C(=O)N3CCCCC3)ccc21` [Compound 33, (S)-3-Benzyl-3-methyl-2,3-dihydrobenzofuran-6-carboxylic acid piperidine amide], the “γ-[35S]GTP hCB2 Emax” value [4] was 86%.
For `C[C@]1(Cc2ccccc2)COc2cc(C(=O)N3CCCCC3)ccc21` [Compound 34, (R)-3-benzyl-3-methyl-2,3-dihydrobenzofuran-6-carboxylic acid piperidine amide], the “γ-[35S]GTP hCB2 Emax” value [4] was 43.3%.
